Assay outcomes from PubChem.
TNAP act mid DEA: human TNAP enzyme activators, primary screen, biochemical, luminescent, intermediate phosphate acceptor level; Alkaline phosphatase, tissue-nonspecific isozyme (Homo sapiens), P05186; purified TNAP, CDP-star luminescence, 100 mM DEA, 30 min; stronger effect = higher value; scale: 0 levamisole-inhibited, 1 vehicle-only enzyme; activation factor at 20 µM; 64,000 tested, under 10 active; AID 813, 2007;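 active means activation factor of at least 2 at 20 µM, relative to controls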
SF-1 act: activators of human SF-1, primary screen, cell-based, CHO-K1, Gal4-SF-1 LBD, luciferase luminescence; activation, % at 10 µM; Steroidogenic factor 1 (Homo sapiens), Q13285; CHO-K1 Gal4-SF-1 LBD luciferase reporter; % increase over DMSO SF-1-specific signal; actives 1.9% (n = 65,000);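 active means activation above the mean activation of all tested compounds plus 3 SD, cut at about 50% in these data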
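Compound – one dose, 10 µM compound, 1% DMSO · Test system – transient Gal4-SF-1 LBD reporter, CHO-K1 · Input – 4,000 cells in each well · Read-out basis – percent activation relative to DMSO median and mock-transfected background · Replicates – single measurement per compound · Technique – steady-glow luciferase luminescence, read after 15 min reagent incubation · Timing – 20 h compound treatment, 37 °C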
MT1-MMP txn act: MT1-MMP promoter reporter activation – cell-based, luciferase luminescence, primary screen; HT1080 MT1-MMP promoter luciferase reporter, overnight; stronger effect = higher value; activation factor at 10 µM; actives 0.16% (n = 86,000);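 active means activation factor of at least 2 for MT1-MMP transcription at 10 µM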
MMP-13 inhibitor: human MMP13 inhibitors, primary screen, biochemical, FRET peptide cleavage; Collagenase 3 (Homo sapiens), P45452; MMP-13 fTHP FRET cleavage, Mca fluorescence; inhibition, % at 4 µM; actives 0.07% (n = 65,000);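 active means inhibition above the mean of compound-free control plate wells plus 3 SD, cut at about 14% in these data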;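 further: 0% = DMSO wells and 100% = wells with reference MMP-13 inhibitor after basal subtraction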
RORA act: activators of orphan receptor RORA, primary screen, cell-based, luminescence; Nuclear receptor ROR-alpha (Homo sapiens), P35398; CHO-K1 Gal4-RORA LBD luciferase reporter; percent increase over mock-subtracted basal signal; activation, % at 10 µM; actives 1.5% (n = 65,000);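 active means activation above the mean of all tested compounds plus 3 SD, cut at about 49% in these data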;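 further: 0% = DMSO-treated RORA cells and 100% = added signal equal to DMSO minus mock-transfected cells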
Target sequence (P35398 whole entry, looked up, the tested form may be a part): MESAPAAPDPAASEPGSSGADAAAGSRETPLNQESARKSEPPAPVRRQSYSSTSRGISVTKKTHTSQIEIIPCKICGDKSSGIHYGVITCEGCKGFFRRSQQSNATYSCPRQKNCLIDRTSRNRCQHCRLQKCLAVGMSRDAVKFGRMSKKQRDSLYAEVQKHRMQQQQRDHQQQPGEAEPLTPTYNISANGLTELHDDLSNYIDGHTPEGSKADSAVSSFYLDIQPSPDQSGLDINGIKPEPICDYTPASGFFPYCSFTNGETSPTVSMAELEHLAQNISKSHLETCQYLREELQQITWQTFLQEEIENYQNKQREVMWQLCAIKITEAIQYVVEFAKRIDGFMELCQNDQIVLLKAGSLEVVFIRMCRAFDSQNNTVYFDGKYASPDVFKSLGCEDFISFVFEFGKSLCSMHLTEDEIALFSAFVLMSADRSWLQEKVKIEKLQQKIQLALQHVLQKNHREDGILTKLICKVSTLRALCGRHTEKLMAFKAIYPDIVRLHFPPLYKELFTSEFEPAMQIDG
Active calls of the source: *; i = inactive; . = not tested or not shown. Most compounds without a hit are left out; they make up all but 2.1% or so of the library.

SMILES | TNAP act mid DEA | SF-1 act | MT1-MMP txn act | MMP-13 inhibitor | RORA act
CC1(C)NC(=O)N(CC(O)CN2CCCCC2)C1=O (configuration not stated) | 0.8 | 51* | 1.1 | -4 | 9
N=C(N)N1CCc2ccccc2C1 | . | . | 1.1 | . | .
Cc1ccc2nc(SCC(=O)N3CCCC3)[nH]c2c1 | 1 | 53* | 0.9 | 5 | 74*
CCOc1ccc(NC(=O)c2ccccc2OC)cc1 | 0.9 | 73* | 1.6 | -3 | 49*
CCc1c(C)nc2ncnn2c1N1CCC(C(=O)Nc2cccc(C(C)=O)c2)CC1 | 1 | 13 | 1 | 0 | 4
CN(c1ccc(O)cc1)c1nc(-c2ccccc2)cs1 | 0.8 | 9 | . | 20* | 16
C=CCNc1ncnc2c1cnn2-c1cccc(C)c1 | 1 | 42 | 1.2 | -15 | 55*
Cc1ccccc1NC(=O)c1cnc2ccccn2c1=O | 1 | -16 | . | 2 | -54
CCCC1(C(=O)OC)C=C2C(=C(c3ccccc3)C(=O)C2C)CN1 (configuration not stated) | . | . | 1.2 | . | .
COc1cccc(-c2nnc3sc(-c4ccco4)nn23)c1 | 0.9 | 50* | 1.4 | 3 | 34
COC(=O)c1ccc(C(NC(=O)OCc2ccccc2)/C(F)=C/[C@@H](C)C(=O)NCCc2c[nH]c3ccc(OC)cc23)cc1 (some centres not stated) | . | . | 1.2 | . | .
COc1cccc(-n2nc(C(=O)N3CC(C)CC(C)C3)c3ccccc3c2=O)c1 (configuration not stated) | . | . | 1.1 | . | .
Cc1ccc(-c2nc3ccccc3[nH]2)cc1NC(=O)c1ccco1 | 0.9 | 23 | 1.1 | 0 | 35
CCOc1ccc(C2C(C(=O)c3ccco3)=C(O)C(=O)N2Cc2cccnc2)cc1OC (configuration not stated) | 0.9 | 0 | 1 | 2 | -1
Cc1ccc(Oc2ccc(NC(=O)c3ccco3)cc2)cc1 | 0.8 | 73* | 1.4 | 3 | 46
CCOc1cccc(-c2nnc3sc(-c4cccs4)nn23)c1 | 0.9 | 0 | 1.2 | 1 | 12
c1ccc2c(-c3nc(-c4ccncc4)no3)cccc2c1 | 0.8 | 74* | 1.5 | -20 | 25
O=C(c1ccc2c(c1)OCCCO2)c1cccs1 | 0.9 | 54* | 1.4 | -1 | 22
c1ccc2[nH]c(-c3ccnc4ccccc34)nc2c1 | 1 | 30 | 1.6 | -192 | 22
Fc1cccc(NCc2cn3ccccc3n2)c1 | 0.9 | 72* | 1.1 | -4 | 45
C=CCSc1nnc2c(n1)[nH]c1c(C)cccc12 | 0.8 | 31 | 1.6 | 3 | 84*
CCOC(=O)N1CCN(c2ccc(C(=O)c3ccccc3)cc2F)CC1 | 0.8 | 36 | 1.4 | -3 | 58*
COC(=O)c1ccc(C(NC(=O)OCc2ccccc2)/C(C)=C/[C@@H](C)CO)cc1 (some centres not stated) | . | . | 1.1 | . | .
Nc1ccc(O)c(-c2nc3ccccc3s2)c1 | 0.9 | 40 | 2.1* | 6 | 22
Cc1ccc(S(=O)(=O)N2CCCN(S(=O)(=O)c3ccc4ccccc4c3)CC2)cc1 | . | . | 1.1 | . | .
SMILES | TNAP act mid DEA | SF-1 act | MT1-MMP txn act | MMP-13 inhibitor | RORA act
CC(=NC1CCCC1)c1c(C)[nH]n(-c2nc3ccccc3s2)c1=O | 0.9 | 71* | 0.8 | -1 | 8
CCCc1c(C)c2c(C)[nH]nc2oc1=O | . | . | 1.1 | . | .
CC(=O)c1cc2c(=O)c3cc(C)ccc3oc2nc1C | 0.9 | 38 | 1.2 | -30 | 58*
COCCCn1c(SCC(=O)Nc2ccc(C(C)=O)cc2)nc2ccccc2c1=O | 0.9 | 19 | 1.7 | 0 | 38
Cc1ccc(CNc2ncnc3c2cnn3-c2ccccc2)cc1 | 0.9 | 16 | 1.2 | -4 | 40
C/C(N)=C(/C#N)C(=O)CSc1nc2cc(Cl)ccc2s1 | 1 | -8 | 1.4 | 4 | -18
COc1ccc(C(=O)Nc2ccc3c(c2)nc2n3CCSC2)cc1 | 0.9 | 57* | 1.3 | -3 | 26
CCOC(=O)C1CCN(S(=O)(=O)c2ccc(C(C)=O)cc2)CC1 | . | . | 1.3 | . | .
CCCCC(=O)c1ccc(O)cc1O | . | . | 1.3 | . | .
COCC(=O)Nc1ccccc1C(=O)Nc1ccc(OC)cc1 | 0.9 | 59* | 1.2 | -8 | 19
COCCNC(=O)C1(CC(C)C)C=CCN1C(=O)OC (configuration not stated) | . | . | 1.3 | . | .
CN(C)c1ccc(-n2cc3c(=O)n(C)c(=O)n(C)c3c2)cc1 | 1 | 14 | 1.5 | -7 | 49*
CCOC(=O)C1=C(C)N(CCCC(=O)O)C(=O)NC1c1ccccc1OS(=O)(=O)c1ccc(C)cc1 (configuration not stated) | . | . | 1.1 | . | .
CC(C)(C)C(=O)NC(c1ccc(Cl)cc1)[C@]1(C)C[C@H]1C1CCCCC1 (some centres not stated) | . | . | 1.3 | . | .
O=C(OCc1nc2ccccc2s1)c1cccs1 | 0.9 | 50* | 1.5 | 1 | 53*
COc1ccc(Nc2nc(-c3sc(N)nc3C)cs2)cc1 | 0.8 | 29 | 1.9 | 7 | 6
FC(F)(F)c1ccc(CN2C[C@@H]3C(c4ccc(C(F)(F)F)cc4)C4(c5ccccc5)CC3(C4)[C@H]2c2ccccc2)cc1 (some centres not stated) | . | . | 1.1 | . | .
CC(C)N1CCc2c(sc(NC(=O)c3ccc(S(=O)(=O)N4CCOCC4)cc3)c2C(N)=O)C1 | 0.9 | -11 | 1.1 | 14* | -2
CCC/C=C(\CCC)C(NC(=O)c1ccc(C(F)(F)F)cc1)c1ccc(C(F)(F)F)cc1 (configuration not stated) | . | . | 1.1 | . | .
Cc1ccc(-c2cnc(-c3ccncc3)o2)cc1 | 0.9 | 65* | 1.4 | -488 | 58*
Cc1nc(NC(=O)c2ccc(Br)s2)sc1C(=O)N(C)C | 0.9 | 107* | 1.2 | 2 | 70*
c1cc(-c2nnc(-c3ccncc3)o2)ccn1 | 0.9 | -1 | 1.1 | 0 | -17
Cc1cc(C)c2c(N)c(C(=O)Nc3nccs3)sc2n1 | 1.1 | -21 | . | -30 | 46
O=C(Cc1ccccc1)Nc1ccc(CN2CCOCC2)cc1 | 0.9 | 41 | 1.2 | 2 | 56*
Clc1ccc(-n2ncc3c(NCCCn4ccnc4)ncnc32)cc1 | 0.9 | 47 | 1.8 | -14 | 12
SMILES | TNAP act mid DEA | SF-1 act | MT1-MMP txn act | MMP-13 inhibitor | RORA act
O=c1nc2n(c3sc4c(c13)CCC4)Cc1ccccc1-2 | 0.9 | 32 | 1.6 | -41 | 28
CCCc1cc(=O)n2[nH]c(-c3ccc(Br)cc3)cc2n1 | 1 | 112* | 1.6 | -19 | 38
C[C@]1(C(=O)NCc2cc(F)cc(C(F)(F)F)c2)C=C[C@@H](Cc2ccccc2)N1C(=O)c1ccccc1 | . | . | 1.1 | . | .
COC(=O)[C@@]1(C)C[C@@H]1[C@@H](NC(=O)[C@@]1(C)C[C@@H]1[C@@H](NC(=O)[C@@]1(C)C[C@@H]1[C@@H](NC(=O)[C@@]1(C)C[C@@H]1[C@@H](NC(=O)OCc1ccccc1)c1ccccc1)c1ccccc1)c1ccccc1)c1ccccc1 | . | . | 1.1 | . | .
Fc1ccc(NCc2cn3ccccc3n2)cc1 | 0.9 | 47 | 1.5 | 1 | 20
Cc1ccc2nc(-c3cccc(NC(=O)c4ccc5c(c4)OCCO5)c3)oc2c1 | 0.9 | 55* | 1.4 | -8 | 42
O=C(Nc1nccs1)c1ccc(Br)o1 | 1 | 65* | 1.5 | 5 | 24
CCOC(=O)CC(=O)CSc1nc(C)cc(C)c1C#N | . | . | 1.2 | . | .
